We go through one compound from ChEMBL document CHEMBL1649574, “Prevalence and characterization of heterogeneous vancomycin-intermediate Staphylococcus aureus isolates from 14 cities in China” (2009).

SMILES strings stand for the structures. Values after ≈ are worked out from the molar mass of the structure shown.

Common to all, as to assay type: functional
The test system of assay [1] is Staphylococcus aureus. Kind of assay: Antimicrobial activity against heterogeneous vancomycin-intermediate Staphylococcus aureus by agar dilution method. The procedure, abridged:
(§1)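 Agar-dilution MICs were measured on a subset of 200 blood MRSA isolates from China. Agents: oxacillin, rifampin, gentamicin, levofloxacin, erythromycin, vancomycin, teicoplanin, tigecycline, ceftobiprole and linezolid. Phenotype came from the PAP-AUC ratio of each isolate to S. aureus Mu3 (VSSA <0.9; hVISA 0.9 to 1.3; VISA ≥1.3), read on BHI agar with 0 to 8.0 mg/liter vancomycin after 48 h at 35°C.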
On the technique in general: In agar dilution the substance is mixed into plates at graded concentrations.

The test system of assay [2] is Staphylococcus aureus. Nature of the assay: Antimicrobial activity against heterogeneous vancomycin-intermediate Staphylococcus aureus assessed as growth inhibition at 0.125 times MIC. Set-up: scale not given: the % may be the effect or the level left.
Assay [3] relates to Staphylococcus aureus. Nature of the assay: Antimicrobial activity against vancomycin-susceptible Staphylococcus aureus assessed as growth inhibition at 0.125 times MIC. On the set-up: scale not given: the % may be the effect or the level left.
In assay [4] the test system is Staphylococcus aureus. Nature of the assay: Antimicrobial activity against vancomycin-susceptible Staphylococcus aureus by agar dilution method. The procedure, abridged: as §1
The test system of assay [5] is Staphylococcus aureus. Kind of assay: Antimicrobial activity against vancomycin-susceptible Staphylococcus aureus assessed as growth inhibition at 4 times MIC. Set-up: scale not given: the % may be the effect or the level left.
The test system of assay [6] is Staphylococcus aureus. Kind of assay: Antimicrobial activity against heterogeneous vancomycin-intermediate Staphylococcus aureus assessed as growth inhibition at 0.25 times MIC. On the set-up: scale not given: the % may be the effect or the level left.
In assay [7] the test system is Staphylococcus aureus. Kind of assay: Antimicrobial activity against heterogeneous vancomycin-intermediate Staphylococcus aureus assessed as growth inhibition at 2 times MIC. Set-up: scale not given: the % may be the effect or the level left.
Assay [8] has as its system Staphylococcus aureus. Nature of the assay: Antimicrobial activity against heterogeneous vancomycin-intermediate Staphylococcus aureus assessed as growth inhibition at 4 times MIC. On the set-up: scale not given: the % may be the effect or the level left.
The test system of assay [9] is Staphylococcus aureus. Kind of assay: Antimicrobial activity against heterogeneous vancomycin-intermediate Staphylococcus aureus assessed as intermediate isolates by agar dilution method. The procedure, abridged:
(§2)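 MICs by agar dilution for all 200 MRSA blood isolates (oxacillin, rifampin, gentamicin, levofloxacin, erythromycin, vancomycin, teicoplanin, tigecycline, ceftobiprole, linezolid). Isolates were grouped by PAP-AUC ratio against S. aureus Mu3: below 0.9 VSSA, 0.9 to 1.3 hVISA, 1.3 or more VISA.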

For assay [10], the system named is Staphylococcus aureus. Kind of assay: Antimicrobial activity against heterogeneous vancomycin-intermediate Staphylococcus aureus assessed as growth inhibition at 16 times MIC. Set-up: scale not given: the % may be the effect or the level left.
For assay [11], the system named is Staphylococcus aureus. Kind of assay: Antimicrobial activity against heterogeneous vancomycin-susceptible Staphylococcus aureus assessed as intermediate isolates by agar dilution method.
In assay [12] the test system is Staphylococcus aureus. Nature of the assay: Antimicrobial activity against vancomycin-susceptible Staphylococcus aureus assessed as growth inhibition at 16 times MIC. On the set-up: scale not given: the % may be the effect or the level left.
Assay [13] has as its system Staphylococcus aureus. Kind of assay: Antimicrobial activity against heterogeneous vancomycin-intermediate Staphylococcus aureus assessed as growth inhibition at 0.5 times MIC. Set-up: scale not given: the % may be the effect or the level left.
Assay [14] concerns Staphylococcus aureus. Kind of assay: Antimicrobial activity against heterogeneous vancomycin-intermediate Staphylococcus aureus assessed as susceptible isolates by agar dilution method. The procedure, abridged:
as §2

Assay [15] concerns Staphylococcus aureus. Kind of assay: Antimicrobial activity against vancomycin-susceptible Staphylococcus aureus assessed as growth inhibition at 0.25 times MIC. On the set-up: scale not given: the % may be the effect or the level left.
The test system of assay [16] is Staphylococcus aureus. Nature of the assay: Antimicrobial activity against vancomycin-susceptible Staphylococcus aureus assessed as growth inhibition at 2 times MIC. Set-up: scale not given: the % may be the effect or the level left.
The subject of assay [17] is Staphylococcus aureus. Nature of the assay: Antimicrobial activity against vancomycin-susceptible Staphylococcus aureus assessed as growth inhibition at MIC. On the set-up: scale not given: the % may be the effect or the level left.
Assay [18] has as its system Staphylococcus aureus. Nature of the assay: Antimicrobial activity against heterogeneous vancomycin-intermediate Staphylococcus aureus assessed as resistant isolates by agar dilution method.
Assay [19] concerns Staphylococcus aureus. Kind of assay: Antimicrobial activity against heterogeneous vancomycin-susceptible Staphylococcus aureus assessed as resistant isolates by agar dilution method.
The test system of assay [20] is Staphylococcus aureus. Kind of assay: Antimicrobial activity against vancomycin-susceptible Staphylococcus aureus assessed as growth inhibition at 0.5 times MIC. On the set-up: scale not given: the % may be the effect or the level left.
Assay [21] relates to Staphylococcus aureus. Kind of assay: Antimicrobial activity against heterogeneous vancomycin-susceptible Staphylococcus aureus assessed as susceptible isolates by agar dilution method. The procedure, abridged:
as §2

Assay [22] deals with Staphylococcus aureus. Kind of assay: Antimicrobial activity against heterogeneous vancomycin-intermediate Staphylococcus aureus assessed as growth inhibition at MIC. On the set-up: scale not given: the % may be the effect or the level left.

As to `CN[C@H](CC(C)C)C(=O)N[C@H]1C(=O)N[C@@H](CC(N)=O)C(=O)N[C@H]2C(=O)N[C@H]3C(=O)N[C@H](C(=O)N[C@H](C(=O)O)c4cc(O)cc(O)c4-c4cc3ccc4O)[C@H](O)c3ccc(c(Cl)c3)Oc3cc2cc(c3O[C@@H]2O[C@H](CO)[C@@H](O)[C@H](O)[C@H]2O[C@H]2C[C@](C)(N)[C@H](O)[C@H](C)O2)Oc2ccc(cc2Cl)[C@H]1O` [VANCOMYCIN], the MIC50 against Staphylococcus aureus [1] and with Staphylococcus aureus [4] was 1 µg/mL (≈ 0.69 µM) in each case. Also, the figures for the MIC90 with Staphylococcus aureus [1] and against Staphylococcus aureus [4] were 2 µg/mL (≈ 1.38 µM) and 1 µg/mL (≈ 0.69 µM), respectively. Further, the Activity with Staphylococcus aureus [2] stood at 0%; with Staphylococcus aureus [3], 0%; in the assay with Staphylococcus aureus [5], 100%; in the assay on Staphylococcus aureus [6], 0%; in the assay with Staphylococcus aureus [7], 96.3%; in the assay on Staphylococcus aureus [8], 100%. Moreover, the Activity with Staphylococcus aureus [9] stood at 3.7%; with Staphylococcus aureus [10], 100%; in the assay with Staphylococcus aureus [11], 0%; with Staphylococcus aureus [12], 100%; in the assay on Staphylococcus aureus [13], 3.7%; with Staphylococcus aureus [14], 96.3%. Also, the Activity in the assay with Staphylococcus aureus [15] is recorded as 0%; in the assay on Staphylococcus aureus [16], 100%; in the assay with Staphylococcus aureus [17], 99.4%; with Staphylococcus aureus [18], 0%; with Staphylococcus aureus [19] it was 0%; with Staphylococcus aureus [20] it was 35.8%. In addition, the Activity amounted to 100% in the assay with Staphylococcus aureus [21] and 85.2% in the assay with Staphylococcus aureus [22].
